From ChEMBL document CHEMBL2062460, “Disubstituted thiourea derivatives and their activity on CNS: synthesis and biological evaluation” (Eur J Med Chem, 2012)
Values after ≈ are worked out from the molar mass of the structure shown. Active and inactive are the calls of the source. The rule behind the calls is not given here.

Experiments:
Bacillus subtilis = test: Antibacterial activity against Bacillus subtilis ATCC 6633 at 400 ug/disc after 18 hrs by disc diffusion method; assay type: functional; conditions: ATCC 6633, 18 h, read-out: DIZ
Summary of the method: (§1)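 Disc diffusion per CLSI on Mueller–Hinton II agar; 9 mm paper discs loaded from methanol or DMSO solutions to 400 µg per disc, dried; growth inhibition zone diameter read after 18 h at 35 °C.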

[1] = test system: Staphylococcus epidermidis; test: Antibacterial activity against Staphylococcus epidermidis ATCC 12228 at 400 ug/disc after 18 hrs by disc diffusion method; assay type: functional; conditions: ATCC 12228, 18 h, read-out: DIZ; summary of the method: as §1
Enterococcus hirae = test: Antibacterial activity against Enterococcus hirae ATCC 10541 at 400 ug/disc after 18 hrs by disc diffusion method; assay type: functional; conditions: ATCC 10541, 18 h, read-out: DIZ; summary of the method: as §1
Staphylococcus aureus [2] = test: Antibacterial activity against Staphylococcus aureus ATCC 25923 at 400 ug/disc after 18 hrs by disc diffusion method; assay type: functional; conditions: ATCC 25923, 18 h, read-out: DIZ; summary of the method: as §1
Staphylococcus aureus [3] = test: Antibacterial activity against Staphylococcus aureus ATCC 29213 at 400 ug/disc after 18 hrs by disc diffusion method; assay type: functional; conditions: ATCC 29213, 18 h, read-out: DIZ; summary of the method: as §1
Bacillus cereus = test: Antibacterial activity against Bacillus cereus ATCC 11778 at 400 ug/disc after 18 hrs by disc diffusion method; assay type: functional; conditions: ATCC 11778, 18 h, read-out: DIZ; summary of the method: as §1
Micrococcus luteus [4] = test: Antibacterial activity against Micrococcus luteus ATCC 9341 at 400 ug/disc after 18 hrs by disc diffusion method; assay type: functional; conditions: ATCC 9341, 18 h, read-out: DIZ; summary of the method: as §1
Escherichia coli = test: Antibacterial activity against Escherichia coli ATCC 10538 at 400 ug/disc after 18 hrs by disc diffusion method; assay type: functional, organism-based; summary of the method: as §1
Proteus vulgaris = test: Antibacterial activity against Proteus vulgaris NCTC 4635 at 400 ug/disc after 18 hrs by disc diffusion method; assay type: functional, organism-based; summary of the method: as §1
[5] = test system: Bordetella bronchiseptica; test: Antibacterial activity against Bordetella bronchiseptica ATCC 4617 at 400 ug/disc after 18 hrs by disc diffusion method; assay type: functional, organism-based; summary of the method: as §1
Candida albicans = test: Antifungal activity against Candida albicans ATCC 90028 at 400 ug/disc after 18 hrs by disc diffusion method; assay type: functional, organism-based
Summary of the method: (§2)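 Yeasts tested by disc diffusion (CLSI) on RPMI agar with 2% glucose; 9 mm paper discs bearing 400 µg compound from methanol or DMSO solution; inhibition zone diameter read after 18 h at 35 °C.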

Candida parapsilosis = test: Antifungal activity against Candida parapsilosis ATCC 22019 at 400 ug/disc after 18 hrs by disc diffusion method; assay type: functional, organism-based; summary of the method: as §2
Staphylococcus aureus [6] = test: Antibacterial activity against Staphylococcus aureus NCTC 4163 after 18 hrs by twofold serial agar dilution technique; assay type: functional; conditions: NCTC 4163, 18 h
Summary of the method: (§3)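 Twofold serial agar dilution on Mueller–Hinton II agar, following CLSI guidelines. Compounds were dissolved in methanol or DMSO and tested at final agar concentrations of 3.125–400 µg/mL. Final inoculum was 10^4 CFU/mL.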

Staphylococcus aureus [7] = test: Antibacterial activity against Staphylococcus aureus ATCC 25923 after 18 hrs by twofold serial agar dilution technique; assay type: functional; conditions: ATCC 25923, 18 h; summary of the method: as §3
Staphylococcus aureus [8] = test: Antibacterial activity against Staphylococcus aureus ATCC 29213 after 18 hrs by twofold serial agar dilution technique; assay type: functional; conditions: ATCC 29213, 18 h; summary of the method: as §3
[9] = test system: Staphylococcus epidermidis; test: Antibacterial activity against Staphylococcus epidermidis ATCC 12228 after 18 hrs by twofold serial agar dilution technique; assay type: functional; conditions: ATCC 12228, 18 h; summary of the method: as §3
Micrococcus luteus [10] = test: Antibacterial activity against Micrococcus luteus ATCC 10240 after 18 hrs by twofold serial agar dilution technique; assay type: functional; conditions: ATCC 10240, 18 h
Staphylococcus aureus [11] = test: Antibacterial activity against methicillin-susceptible Staphylococcus aureus clinical isolate 256/08 after 18 hrs by twofold serial agar dilution technique; assay type: functional; conditions: clinical isolate 256/08, 18 h
Summary of the method: (§4)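 Clinical isolates came from patients in Warsaw Medical University Hospitals and were classed as methicillin-susceptible or -resistant. MIC was determined by twofold serial agar dilution on Mueller–Hinton II agar (CLSI), 3.125–400 µg/mL in agar, with compounds in methanol or DMSO. Inoculum was 10^4 CFU/mL and plates were read after 18 h at 35 °C.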

Staphylococcus aureus [12] = test: Antibacterial activity against methicillin-susceptible Staphylococcus aureus clinical isolate 261/08 after 18 hrs by twofold serial agar dilution technique; assay type: functional; conditions: clinical isolate 261/08, 18 h; summary of the method: as §4
Staphylococcus aureus [13] = test: Antibacterial activity against methicillin-susceptible Staphylococcus aureus clinical isolate 268/08 after 18 hrs by twofold serial agar dilution technique; assay type: functional; conditions: clinical isolate 268/08, 18 h; summary of the method: as §4
Staphylococcus aureus [14] = test: Antibacterial activity against methicillin-susceptible Staphylococcus aureus clinical isolate 338/08 after 18 hrs by twofold serial agar dilution technique; assay type: functional; conditions: clinical isolate 338/08, 18 h; summary of the method: as §4
Staphylococcus aureus [15] = test: Antibacterial activity against methicillin-susceptible Staphylococcus aureus clinical isolate 339/09 after 18 hrs by twofold serial agar dilution technique; assay type: functional; conditions: clinical isolate 339/09, 18 h; summary of the method: as §4
Staphylococcus aureus [16] = test: Antibacterial activity against methicillin-susceptible Staphylococcus aureus clinical isolate 367/09 after 18 hrs by twofold serial agar dilution technique; assay type: functional; conditions: clinical isolate 367/09, 18 h; summary of the method: as §4
Staphylococcus aureus [17] = test: Antibacterial activity against methicillin-susceptible Staphylococcus aureus clinical isolate 369/09 after 18 hrs by twofold serial agar dilution technique; assay type: functional; conditions: clinical isolate 369/09, 18 h; summary of the method: as §4
Staphylococcus aureus [18] = test: Antibacterial activity against methicillin-susceptible Staphylococcus aureus clinical isolate 372/09 after 18 hrs by twofold serial agar dilution technique; assay type: functional; conditions: clinical isolate 372/09, 18 h; summary of the method: as §4
Staphylococcus aureus [19] = test: Antibacterial activity against methicillin-resistant Staphylococcus aureus clinical isolate 275/08 after 18 hrs by twofold serial agar dilution technique; assay type: functional; conditions: clinical isolate 275/08, 18 h; summary of the method: as §4
Staphylococcus aureus [20] = test: Antibacterial activity against methicillin-resistant Staphylococcus aureus clinical isolate 277/08 after 18 hrs by twofold serial agar dilution technique; assay type: functional; conditions: clinical isolate 277/08, 18 h; summary of the method: as §4
Staphylococcus aureus [21] = test: Antibacterial activity against methicillin-resistant Staphylococcus aureus clinical isolate 306/08 after 18 hrs by twofold serial agar dilution technique; assay type: functional; conditions: clinical isolate 306/08, 18 h; summary of the method: as §4
Staphylococcus aureus [22] = test: Antibacterial activity against methicillin-resistant Staphylococcus aureus clinical isolate 309/08 after 18 hrs by twofold serial agar dilution technique; assay type: functional; conditions: clinical isolate 309/08, 18 h; summary of the method: as §4
Staphylococcus aureus [23] = test: Antibacterial activity against methicillin-resistant Staphylococcus aureus clinical isolate 356/09 after 18 hrs by twofold serial agar dilution technique; assay type: functional; conditions: clinical isolate 356/09, 18 h; summary of the method: as §4
Staphylococcus aureus [24] = test: Antibacterial activity against methicillin-resistant Staphylococcus aureus clinical isolate 376/09 after 18 hrs by twofold serial agar dilution technique; assay type: functional; conditions: clinical isolate 376/09, 18 h; summary of the method: as §4
[25] = test system: Staphylococcus epidermidis; test: Antibacterial activity against methicillin-resistant Staphylococcus epidermidis clinical isolate 311/08 after 18 hrs by twofold serial agar dilution technique; assay type: functional; conditions: clinical isolate 311/08, 18 h; summary of the method: as §4
[26] = test system: Staphylococcus epidermidis; test: Antibacterial activity against methicillin-resistant Staphylococcus epidermidis clinical isolate 315/08 after 18 hrs by twofold serial agar dilution technique; assay type: functional; conditions: clinical isolate 315/08, 18 h; summary of the method: as §4
[27] = test system: Staphylococcus epidermidis; test: Antibacterial activity against methicillin-resistant Staphylococcus epidermidis clinical isolate 316/08 after 18 hrs by twofold serial agar dilution technique; assay type: functional; conditions: clinical isolate 316/08, 18 h; summary of the method: as §4
[28] = test system: Staphylococcus epidermidis; test: Antibacterial activity against methicillin-resistant Staphylococcus epidermidis clinical isolate 340/09 after 18 hrs by twofold serial agar dilution technique; assay type: functional; conditions: clinical isolate 340/09, 18 h; summary of the method: as §4
[29] = Cytotoxicity against human MT4 cells after 96 hrs by MTT assay; assay type: cell-based

Fc1cccc(NC(=S)Nc2nc[nH]n2)c1
zone of inhibition at 400 µg/disc (Bacillus subtilis): 32 mm
zone of inhibition at 400 µg/disc [1]: 22 mm
zone of inhibition at 400 µg/disc (Enterococcus hirae): 16 mm
zone of inhibition at 400 µg/disc (Staphylococcus aureus [2]): 34 mm
zone of inhibition at 400 µg/disc (Staphylococcus aureus [3]): 18 mm
zone of inhibition at 400 µg/disc (Bacillus cereus): 14 mm
zone of inhibition at 400 µg/disc (Micrococcus luteus [4]): 36 mm
diameter of the inhibition zone (DIZ) (Escherichia coli): inactive
diameter of the inhibition zone (DIZ) (Proteus vulgaris): inactive
diameter of the inhibition zone (DIZ) [5]: inactive
diameter of the inhibition zone (DIZ) (Candida albicans): inactive
diameter of the inhibition zone (DIZ) (Candida parapsilosis): inactive
MIC (Staphylococcus aureus [6]): 50 µg/mL (≈ 211 µM)
MIC (Staphylococcus aureus [7]): 50 µg/mL (≈ 211 µM)
MIC (Staphylococcus aureus [8]): 50 µg/mL (≈ 211 µM)
MIC [9]: 50 µg/mL (≈ 211 µM)
MIC (Micrococcus luteus [10]): 50 µg/mL (≈ 211 µM)
MIC (Staphylococcus aureus [11]): 25 µg/mL (≈ 105 µM)
MIC (Staphylococcus aureus [12]): 25 µg/mL (≈ 105 µM)
MIC (Staphylococcus aureus [13]): 25 µg/mL (≈ 105 µM)
MIC (Staphylococcus aureus [14]): 24 µg/mL (≈ 101 µM)
MIC (Staphylococcus aureus [15]): 12.5 µg/mL (≈ 52.7 µM)
MIC (Staphylococcus aureus [16]): 12.5 µg/mL (≈ 52.7 µM)
MIC (Staphylococcus aureus [17]): 12.5 µg/mL (≈ 52.7 µM)
MIC (Staphylococcus aureus [18]): 25 µg/mL (≈ 105 µM)
MIC (Staphylococcus aureus [19]): 25 µg/mL (≈ 105 µM)
MIC (Staphylococcus aureus [20]): 12.5 µg/mL (≈ 52.7 µM)
MIC (Staphylococcus aureus [21]): 12.5 µg/mL (≈ 52.7 µM)
MIC (Staphylococcus aureus [22]): 12.5 µg/mL (≈ 52.7 µM)
MIC (Staphylococcus aureus [23]): 12.5 µg/mL (≈ 52.7 µM)
MIC (Staphylococcus aureus [24]): 25 µg/mL (≈ 105 µM)

Fc1ccc(NC(=S)Nc2nc[nH]n2)cc1
zone of inhibition at 400 µg/disc (Bacillus subtilis): 22 mm
zone of inhibition at 400 µg/disc [1]: 16 mm
zone of inhibition at 400 µg/disc (Enterococcus hirae): 11 mm
zone of inhibition at 400 µg/disc (Staphylococcus aureus [2]): 18 mm
zone of inhibition at 400 µg/disc (Staphylococcus aureus [3]): 11 mm
zone of inhibition at 400 µg/disc (Bacillus cereus): 16 mm
zone of inhibition at 400 µg/disc (Micrococcus luteus [4]): 19 mm
diameter of the inhibition zone (DIZ) (Escherichia coli): inactive
diameter of the inhibition zone (DIZ) (Proteus vulgaris): inactive
diameter of the inhibition zone (DIZ) [5]: inactive
diameter of the inhibition zone (DIZ) (Candida albicans): inactive
diameter of the inhibition zone (DIZ) (Candida parapsilosis): inactive
MIC (Staphylococcus aureus [6]): 50 µg/mL (≈ 211 µM)
MIC (Staphylococcus aureus [7]): 50 µg/mL (≈ 211 µM)
MIC (Staphylococcus aureus [8]): 25 µg/mL (≈ 105 µM)
MIC [9]: 25 µg/mL (≈ 105 µM)
MIC (Micrococcus luteus [10]): 6.25 µg/mL (≈ 26.3 µM)
MIC (Staphylococcus aureus [11]): 50 µg/mL (≈ 211 µM)
MIC (Staphylococcus aureus [12]): 50 µg/mL (≈ 211 µM)
MIC (Staphylococcus aureus [13]): 100 µg/mL (≈ 421 µM)
MIC (Staphylococcus aureus [14]): 50 µg/mL (≈ 211 µM)
MIC (Staphylococcus aureus [15]): 50 µg/mL (≈ 211 µM)
MIC (Staphylococcus aureus [16]): 50 µg/mL (≈ 211 µM)
MIC (Staphylococcus aureus [17]): 50 µg/mL (≈ 211 µM)
MIC (Staphylococcus aureus [18]): 50 µg/mL (≈ 211 µM)
MIC (Staphylococcus aureus [19]): 100 µg/mL (≈ 421 µM)
MIC (Staphylococcus aureus [20]): 50 µg/mL (≈ 211 µM)
MIC (Staphylococcus aureus [21]): 50 µg/mL (≈ 211 µM)
MIC (Staphylococcus aureus [22]): 50 µg/mL (≈ 211 µM)
MIC (Staphylococcus aureus [23]): 50 µg/mL (≈ 211 µM)
MIC (Staphylococcus aureus [24]): 50 µg/mL (≈ 211 µM)
MIC [25]: 50 µg/mL (≈ 211 µM)
MIC [26]: 50 µg/mL (≈ 211 µM)
MIC [27]: 100 µg/mL (≈ 421 µM)
MIC [28]: 50 µg/mL (≈ 211 µM)
CC50 at 96 h [29]: > 100 µM
